Scp-1 inhibitor = blocks human Scp-1 phosphatase activity | actives 0.88% (n = 340,000) | AID 493091 | inhibition, % at 20 µM | Recombinant Scp1, phosphopeptide, malachite green phosphate absorbance;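 active = inhibition above about 50% at 20 µM, limit read from the data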;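 also: plate controls were DMSO wells with enzyme for no effect and wells lacking enzyme for full effect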
Target sequence (Q9GZU7 76-261 limits assumed): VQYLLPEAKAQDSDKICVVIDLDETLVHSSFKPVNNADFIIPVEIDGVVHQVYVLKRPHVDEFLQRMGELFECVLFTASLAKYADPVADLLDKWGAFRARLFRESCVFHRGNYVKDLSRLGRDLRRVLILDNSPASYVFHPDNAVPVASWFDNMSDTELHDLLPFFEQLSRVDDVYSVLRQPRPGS
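assay system = SCP-1 phosphatase catalytic domain, residues 76-261 | buffer or medium = 50 mM Tris acetate pH 5.5, 0.005% Tween-20, 10 mM MgCl2 | incubation = enzyme reaction 45 min at room temperature, colour 5 min, stabilisation 30 min | signal = Phosphate-binding colour reagent, absorbance read at 630 nm | measure = % inhibition at 20 µM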
SUMO1 PPI mod = modulators of human SUMO1-mediated protein-protein interactions | inhibition, % at 20 µM | actives 0.33% (n = 360,000) | AID 602429 | SUMO1 binding to a labelled peptide, TR-FRET, 1 h; in the data active = inhibition above about 37%
Target sequence (P63165 whole entry, looked up): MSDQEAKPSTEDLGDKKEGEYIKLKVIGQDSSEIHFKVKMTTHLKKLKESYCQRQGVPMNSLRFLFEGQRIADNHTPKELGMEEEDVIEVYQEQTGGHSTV
DNMT1 inh = inhibitors of human DNMT1. P26358. DNMT1 molecular beacon, Hinp1I cleavage, fluorescence. inhibition (reported as % activation of signal), % at 10 µM. actives 0.83% (n = 360,000). AID 588458; in the data active = inhibition above about 50%
LMPTP inh = blocks human LMPTP phosphatase | inhibition, % at 20 µM | recombinant LMPTP-A, OMFP fluorogenic substrate, fluorescence intensity | actives 0.22% (n = 360,000) | P24666 | AID 651560;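 active = compounds that cut the enzyme signal by at least half of the control window in the single-dose screen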;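 also: plate controls were DMSO wells with enzyme plus substrate for no effect and substrate without enzyme for full effect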
Target sequence (P24666 whole entry, looked up): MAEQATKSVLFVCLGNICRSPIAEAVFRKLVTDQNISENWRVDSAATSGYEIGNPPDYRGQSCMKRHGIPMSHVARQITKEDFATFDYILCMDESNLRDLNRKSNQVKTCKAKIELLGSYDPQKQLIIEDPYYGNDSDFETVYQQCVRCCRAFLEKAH
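Buffer or medium: Bis-Tris pH 6.0, DTT, detergent; Assay system: LMPTP-A enzyme; Quantity: 0.625 nM enzyme; Detection: endpoint fluorescence intensity; Times: 50 min dark incubation at room temperature; Controls: substrate-only low control, DMSO enzyme-plus-substrate high control; Doses: single 20 µM dose; Read-out: percent inhibition versus substrate-only and uninhibited controls; Reagent: 400 µM OMFP.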
STEP inh = blocks human striatal-enriched tyrosine phosphatase; P54829; recombinant STEP, OMFP fluorogenic substrate, fluorescence; inhibition, % at 20 µM; actives 0.25% (n = 360,000);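 active = inhibition at 20 µM, scaled per plate between control wells, above about 37%, limit read from the data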;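 also: 0% = DMSO with enzyme and substrate and 100% = substrate only without enzyme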
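Material: STEP (striatal-enriched tyrosine phosphatase) enzyme, cell-free; Compound dosing: 20 µM single dose in 1% DMSO; Technique: fluorescence read at 480 nm ex / 540 nm em; Times: reaction 20 min, ambient temperature; Medium: 50 mM Bis-Tris pH 6.0 with 2.5 mM DTT and 0.005% Tween 20; Also added: OMFP at 25 µM.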
NadD inh = inhibitors of Staphylococcus aureus NadD. purified NadD enzyme, colorimetric absorbance read-out. inhibition, % at 20 µM. actives 0.78% (n = 360,000); in the data active = inhibition above about 26%
Beacon interf DR = shows spectral interference in the DNMT1 beacon assay; IC50, µM; AID 602382; molecular beacon fluorescence, spectral interference counter-screen; 200 tested, under 10 active; shares compounds with DNMT1 inh; call rule not given here
DNMT1 confirm = confirmation of human DNMT1 inhibitors; shares compounds with DNMT1 inh; DNMT1 molecular beacon HinP1I cleavage, fluorescence; inhibition, % at 10 µM; actives 8% (n = 2,300); AID 602385;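 active = average inhibition of at least 30% in the single-concentration confirmation test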
Beacon interf = beacon fluorescence artifact counter-screen | shares compounds with DNMT1 inh | DNMT1 molecular beacon spectral interference counterscreen, fluorescence 485/520 | activation (fluorescence interference), % at 10 µM | actives 1% (n = 2,300);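 active = activation of at least 30% at 10 µM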;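 also: DNMT1 catalytic domain with a HinP1I cleavage step and a FAM/dabcyl DNA beacon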
The depositor's hits bear a star; . = no result shown. An excerpt weighted towards active compounds, which were near 2.4% of everything screened.

SMILES	Scp-1 inhibitor	SUMO1 PPI mod	DNMT1 inh	LMPTP inh	STEP inh	NadD inh	DNMT1 confirm	Beacon interf	others
Cc1cccc2c(N=NC(=O)c3ccc(NS(=O)(=O)c4cccs4)cc3)c(O)[nH]c12	5.0	-5.0	87.1*	2.4	-3.5	60.6*	19.0	-3.7
CCCn1c(N)c(C(=O)CN(C)CC(=O)Nc2c(C)cc(C)cc2C)c(=O)[nH]c1=O	-5.7	-3.7	0.1	-0.7	0.7	-2.9	.	.
COc1ccc(/C=N/NC(=O)CCc2ccccc2)cc1O	1.6	-9.4	-3.8	0.9	0.3	0.2	.	.
O=C(O)COc1cccc(NC(=O)C2CCCO2)c1 (stereo unspecified)	-12.7	-2.0	0.6	-1.6	-1.8	-1.9	.	.
O=C(Nc1cccnc1)c1ccc2nc(-c3ccccc3)c(-c3ccccc3)nc2c1	-5.4	-12.8	-1.0	1.4	-2.9	3.4	.	.
O=[N+]([O-])c1ccccc1Nc1ccccc1[N+](=O)[O-]	-4.7	-25.7	-1.3	6.7	5.0	5.6	.	.
CCOc1cc2[nH]c(=S)n(CCC(=O)NC3CCCCC3)c(=O)c2cc1OCC	.	10.3	51.1*	-0.2	-4.3	-1.6	2.3	-0.6
Cc1cc(=O)oc2cc(NC(=S)NCc3ccccn3)ccc12	-6.1	-4.8	-2.5	0.2	-1.5	1.6	.	.
O=C(NCCc1ccc(F)cc1)C(=O)NCC1CCCN1S(=O)(=O)c1cccs1 (stereo unspecified)	-2.8	-1.1	3.2	1.0	3.1	-5.8	.	.
COc1ccccc1-c1nnc(NC(=O)c2ccc3c(c2)OCO3)s1	-4.1	2.2	54.8*	3.3	0.3	2.0	1.7	-4.6
CCn1c(SCC(=O)Nc2cc(F)ccc2C)nnc1-c1ccccc1O	-11.2	-0.9	55.7*	0.1	24.5	-3.3	0.9	0.7
COc1ccc(C2CC(c3ccccc3C(F)(F)F)=NN2c2ccc(S(N)(=O)=O)cc2)cc1 (stereo unspecified)	3.9	7.1	65.1*	1.6	-3.5	11.9	15.0	12.2
Cc1c(CCC(=O)O)c(=O)oc2cc3oc4c(c3cc12)CCCC4	-0.7	14.0	91.3*	0.2	-0.9	-3.3	1.1	2.5
CCC1CCc2sc(C(=O)NNC(=O)c3ccncc3)cc2C1 (stereo unspecified)	-3.8	4.0	88.2*	0.3	-1.0	-0.7	5.4	6.2
N#Cc1c(N)c(C#N)c(-c2ccc(O)cc2)c2c1CCCC2	-15.0	5.5	-5.8	0.7	-5.1	-0.7	.	.
NC(=S)N/N=C/c1coc2c(ccc3ccccc32)c1=O	-6.5	1.7	54.6*	15.7	-2.3	16.5	1.8	-7.2
O=C(COc1ccc(Cl)cc1Cl)NN=C1c2ccccc2-c2ccccc21	-9.4	13.2	87.3*	8.0	3.6	5.7	1.4	0.4
CC(=O)OCCc1c2ccccc2c(CCCN(C)C)c2ccccc12	-9.8	-46.0	51.5*	2.9	0.5	-3.6	3.1	1.9
CCOc1ccc(CCN2C(=O)C(=O)N([C@@H](Cc3ccccc3)CN3CCC[C@H]3CN3C(=O)C(=O)NC[C@@H]3Cc3ccccc3)C[C@@H]2Cc2ccccc2)cc1	.	0.1	.	19.3	.	27.4	.	.
COC(=O)CC1OCC=C2CN3CCC45C6=CC(=O)C(=O)C([N+](=O)[O-])=C6NC4C1C2CC35 (stereo unspecified)	.	31.9	85.5*	13.3	9.8	10.7	52.6*	-10.2	Beacon interf DR=>99
COc1ccc(OCC(=O)Nn2c(-c3cccc(OC)c3)nc3ccccc3c2=O)cc1	-2.4	10.9	-2.1	-2.0	3.8	0.5	.	.
COc1ccc(Nc2ccc(OC)cc2)cc1	-9.8	20.0	56.3*	8.7	9.5	18.3	3.1	1.0

From PubChem BioAssay
